Data reported in ChEMBL document CHEMBL4396973, “Design and development of a series of borocycles as selective, covalent kallikrein 5 inhibitors” (Bioorg Med Chem Lett, 2019).

Tests used:
Kallikrein-7 = Kallikrein-7 (Homo sapiens, UniProt P49862); assay: Inhibition of recombinant human C-terminal 10-His-tagged KLK7 (Glu23 to His252 residues) expressed in mouse NS0 cells using 5-FAM-E-A-L-Y-L-V-S-G-C(5-TAMRA) as substrate incubated for 40 mins by FLINT assay
Kallikrein-14 = target: T1, Kallikrein-14 (Homo sapiens, UniProt Q9P0G3); assay: Inhibition of recombinant human C-terminal 10-His-tagged KLK14 (Q19 to M248 residues) expressed in mouse NS0 cells using BOC-VPR-AMC as substrate incubated for 40 mins by FLINT assay
T1 sequence (Q9P0G3 whole entry): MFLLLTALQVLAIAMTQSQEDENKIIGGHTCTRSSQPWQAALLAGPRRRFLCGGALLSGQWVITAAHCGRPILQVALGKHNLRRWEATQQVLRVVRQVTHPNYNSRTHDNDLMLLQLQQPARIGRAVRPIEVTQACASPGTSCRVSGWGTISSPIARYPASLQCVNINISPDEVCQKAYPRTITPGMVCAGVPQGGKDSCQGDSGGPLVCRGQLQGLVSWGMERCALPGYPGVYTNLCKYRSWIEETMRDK

Kallikrein-8 = target: T2, Kallikrein-8 (Homo sapiens, UniProt O60259); assay: Inhibition of recombinant human C-terminal 10-His-tagged KLK8 (Gln29 to Gly260 residues) expressed in mouse NS0 cells using BOC-VPR-AMC as substrate incubated for 40 mins by FLINT assay
T2 sequence (O60259 whole entry): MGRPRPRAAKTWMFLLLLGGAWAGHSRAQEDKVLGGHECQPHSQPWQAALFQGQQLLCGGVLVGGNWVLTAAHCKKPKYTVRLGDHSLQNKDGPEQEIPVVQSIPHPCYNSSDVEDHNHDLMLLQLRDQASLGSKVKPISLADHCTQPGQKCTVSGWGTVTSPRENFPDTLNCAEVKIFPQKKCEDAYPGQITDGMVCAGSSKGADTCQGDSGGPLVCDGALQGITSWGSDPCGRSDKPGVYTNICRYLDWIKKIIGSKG

Kallikrein-1 [1] = target: T3, Kallikrein-1 (Homo sapiens, UniProt P06870); assay: Inhibition of human recombinant N-terminal His-tagged and enterokinase cleavage site-fused KLK1 (19 to 262 residues) expressed in baculovirus infected Sf9 insect cells at 10 uM using R110 labelled GSK3162232A as substrate measured at 30 secs interval for 5 mins by FLINT assay relative to control
Neutrophil elastase = target: T4, Neutrophil elastase (Homo sapiens, UniProt P08246); assay: Inhibition of human neutrophil elastase using MeOSuc-AAPV-AMC as substrate incubated for 40 mins by FLINT assay
T4 sequence (P08246 whole entry): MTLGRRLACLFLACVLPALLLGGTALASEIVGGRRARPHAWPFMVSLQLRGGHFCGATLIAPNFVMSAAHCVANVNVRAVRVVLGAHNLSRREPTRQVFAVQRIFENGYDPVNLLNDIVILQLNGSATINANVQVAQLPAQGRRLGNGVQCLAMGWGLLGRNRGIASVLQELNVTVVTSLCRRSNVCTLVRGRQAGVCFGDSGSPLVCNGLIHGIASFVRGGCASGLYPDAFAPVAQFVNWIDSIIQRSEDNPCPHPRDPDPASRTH

Kallikrein-5 [2] = target: T5, Kallikrein-5 (Homo sapiens, UniProt Q9Y337); assay: Inhibition of human recombinant 6His-Q-FLAG-tagged KLK5 expressed in baculovirus infected Sf9 insect cells using (Tos-Gly-Pro-Arg)2[R110].2TFA as substrate measured at 30 secs interval for 5 mins by FLINT assay
T5 sequence (Q9Y337 whole entry): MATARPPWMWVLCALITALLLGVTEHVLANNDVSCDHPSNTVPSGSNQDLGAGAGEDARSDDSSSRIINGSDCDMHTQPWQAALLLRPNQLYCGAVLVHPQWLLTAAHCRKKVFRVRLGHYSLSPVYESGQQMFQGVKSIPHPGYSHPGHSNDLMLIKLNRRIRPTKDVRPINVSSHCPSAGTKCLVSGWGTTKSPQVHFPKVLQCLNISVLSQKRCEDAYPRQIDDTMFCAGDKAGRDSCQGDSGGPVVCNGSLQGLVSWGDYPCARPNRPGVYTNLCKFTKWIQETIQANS
How it was run: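 Standard KLK5 assay format. Its theoretical tight-binding limit corresponds to pIC50 8.4.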

[3] = target: Urokinase-type plasminogen activator (Homo sapiens, UniProt P00749); assay: Inhibition of recombinant human C-terminal 10-His-tagged urokinase (M1 to L431 residues) expressed in mouse NS0 cells using Z-GGR-AMC as substrate incubated for 40 mins by FLINT assay
[4] = target: T6, Suppressor of tumorigenicity 14 protein (Homo sapiens, UniProt Q9Y5Y6); assay: Inhibition of recombinant human N-terminal Met and 6-His-tagged matriptase (G596 to V855 residues) expressed in Escherichia coli using Boc-QAR-AMC as substrate incubated for 40 mins by FLINT assay
T6 sequence (Q9Y5Y6 whole entry): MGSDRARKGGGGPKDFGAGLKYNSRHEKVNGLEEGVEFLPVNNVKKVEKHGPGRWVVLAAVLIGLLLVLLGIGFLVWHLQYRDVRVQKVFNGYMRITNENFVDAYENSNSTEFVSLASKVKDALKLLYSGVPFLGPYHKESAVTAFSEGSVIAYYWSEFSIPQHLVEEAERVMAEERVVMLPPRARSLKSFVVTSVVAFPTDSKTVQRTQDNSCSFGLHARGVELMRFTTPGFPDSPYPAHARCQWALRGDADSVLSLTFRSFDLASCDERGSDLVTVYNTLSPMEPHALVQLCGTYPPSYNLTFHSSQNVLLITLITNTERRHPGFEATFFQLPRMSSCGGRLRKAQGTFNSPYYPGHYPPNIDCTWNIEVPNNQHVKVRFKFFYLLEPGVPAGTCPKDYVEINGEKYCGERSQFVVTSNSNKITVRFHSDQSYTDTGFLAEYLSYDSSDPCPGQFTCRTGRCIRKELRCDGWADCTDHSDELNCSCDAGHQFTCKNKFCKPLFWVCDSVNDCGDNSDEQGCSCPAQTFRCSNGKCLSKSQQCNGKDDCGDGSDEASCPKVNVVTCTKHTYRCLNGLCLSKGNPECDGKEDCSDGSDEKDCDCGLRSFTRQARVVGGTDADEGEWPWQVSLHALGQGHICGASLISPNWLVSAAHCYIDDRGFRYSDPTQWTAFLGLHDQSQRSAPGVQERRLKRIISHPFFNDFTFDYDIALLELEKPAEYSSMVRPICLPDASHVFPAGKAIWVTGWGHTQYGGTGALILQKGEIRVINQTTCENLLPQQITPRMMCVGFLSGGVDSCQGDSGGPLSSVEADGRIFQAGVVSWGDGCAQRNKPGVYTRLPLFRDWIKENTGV

Plasma kallikrein = Plasma kallikrein (Homo sapiens, UniProt P03952); assay: Inhibition of human C-terminal 6-His-tagged KLKB1 (G20-A638 residues) expressed in mouse NS0 cells using PFR-AMC as substrate incubated for 40 mins by FLINT assay
Homo sapiens [5] = species on record: Homo sapiens; assay: Selectivity ratio of IC50 for human C-terminal 6-His-tagged KLKB1 (G20 to A638 residues) expressed in mouse NS0 cells to IC50 for human recombinant 6His-Q-FLAG-tagged KLK5 expressed in baculovirus infected Sf9 insect cells
Kallikrein-1 [6] = target: T3, Kallikrein-1; assay: Inhibition of human recombinant N-terminal His-tagged and enterokinase cleavage site-fused KLK1 (19 to 262 residues) expressed in baculovirus infected Sf9 insect cells using R110 labelled GSK3162232A as substrate measured at 30 secs interval for 5 mins by FLINT assay
Coagulation factor X = Coagulation factor X (Homo sapiens, UniProt P00742); assay: Inhibition of recombinant human C-terminal 10-His-tagged factor Xa (L24 to K488 residues) expressed in baculovirus infected Sf21 insect cells using Mca-RPKPVE-Nval-WRK(Dnp)-NH2 as substrate incubated for 40 mins by FLINT assay
[7] = Dissociation constant, borocycle pKa of the compound; type: physicochemical
Prothrombin = Prothrombin (Homo sapiens, UniProt P00734); assay: Inhibition of human recombinant C-terminal 10-His-tagged thrombin (M1 to E622 residues) expressed in mouse NS0 cells using BOC-VPR-AMC as substrate incubated for 40 mins by FLINT assay
Kallikrein-5 [8] = target: T5, Kallikrein-5; assay: Inhibition of human recombinant 6His-Q-FLAG-tagged KLK5 expressed in baculovirus infected Sf9 insect cells using (Tos-Gly-Pro-Arg)2[R110].2TFA as substrate measured at 30 secs interval for 5 mins using 1 x 10'10M enzyme by FLINT assay
Homo sapiens [9] = species on record: Homo sapiens; assay: Selectivity ratio of IC50 for human recombinant N-terminal His-tagged and enterokinase cleavage site-fused KLK1 (19 to 262 residues) expressed in baculovirus infected Sf9 insect cells to IC50 for human recombinant 6His-Q-FLAG-tagged KLK5 expressed in baculovirus infected Sf9 insect cells

SMILES	IC50 (Kallikrein-7)	IC50 (Kallikrein-14)	IC50 (Kallikrein-8)	inhibition (Kallikrein-1 [1])	IC50 (Neutrophil elastase)	IC50 (Kallikrein-5 [2])	IC50 [3]	IC50 [4]	IC50 (Plasma kallikrein)	Ratio IC50 (Homo sapiens [5])	IC50 (Kallikrein-1 [6])	IC50 (Coagulation factor X)	pKa [7]	IC50 (Prothrombin)	IC50 (Kallikrein-5 [8])	Ratio IC50 (Homo sapiens [9])
N=C(N)c1ccc(CC2OB(O)c3ccc(F)cc32)cc1OCc1cccnc1 (racemic)	> 100 µM	31.6 µM	12.6 µM	10%	100 µM	0.0158 µM	> 100 µM	39.8 µM	0.794 µM	10	> 10 µM	63.1 µM	4.66	15.8 µM	0.01 µM	–
N=C(N)c1ccc(NCC2Cc3ccccc3B(O)O2)cc1 (racemic)	–	–	–	35%	–	1.58 µM	–	–	–	–	> 10 µM	–	–	–	–	–
Cc1cccc2c1B(O)OC(c1ccc(C(=N)N)c(OCc3cccnc3)c1)C2 (racemic)	> 100 µM	0.398 µM	1.58 µM	27%	0.794 µM	0.0251 µM	5.01 µM	1.26 µM	0.0794 µM	10	> 10 µM	50.1 µM	–	3.16 µM	0.0251 µM	–
N=C(N)c1ccc(C2Cc3ccccc3B(O)O2)cc1 (racemic)	–	–	–	–	–	0.0794 µM	–	–	–	–	10 µM	–	–	–	–	30 to 100
N=C(N)c1ccc(CC2OB(O)c3cc(C(F)(F)F)ccc32)cc1OCc1cccnc1 (racemic)	> 100 µM	12.6 µM	2 µM	24%	> 100 µM	0.0126 µM	> 100 µM	31.6 µM	0.2 µM	10	> 10 µM	31.6 µM	4.51	20 µM	0.00251 µM	–
N=C(N)c1ccc(CC2OB(O)c3ccccc32)cc1 (racemic)	–	–	–	–	–	0.158 µM	–	–	–	–	5.01 µM	–	–	–	–	30 to 100
Cc1ccc2c(c1)C(Cc1ccc(C(=N)N)c(OCc3cccnc3)c1)OB2O (racemic)	> 100 µM	25.1 µM	10 µM	10%	25.1 µM	0.02 µM	> 100 µM	25.1 µM	0.794 µM	10	> 10 µM	31.6 µM	4.73	6.31 µM	0.00794 µM	–
COc1ccc2c(c1)C(Cc1ccc(C(=N)N)c(OCc3cccnc3)c1)OB2O (racemic)	> 100 µM	39.8 µM	12.6 µM	13%	> 100 µM	0.0398 µM	> 100 µM	25.1 µM	1.26 µM	10	> 10 µM	79.4 µM	4.71	31.6 µM	0.0251 µM	–
N=C(N)c1ccc(C2Cc3ccccc3B(O)O2)cc1OCc1cccnc1 (racemic)	> 100 µM	0.794 µM	0.398 µM	–	5.01 µM	–	50.1 µM	6.31 µM	0.1 µM	10	31.6 µM	7.94 µM	4.83	2.51 µM	0.00398 µM	> 100
